Laboratory results: ChEMBL document CHEMBL1131239, “Orally active benzamide antipsychotic agents with affinity for dopamine D2, serotonin 5-HT1A, and adrenergic alpha1 receptors” (J Med Chem, 1998)

Experiments:
[1] = test system: Rattus norvegicus; assay: compound was tested for antipsychotic activity by conditioned avoidance response(CAR) assay in rats with a pretreatment period of 30 min upon intra peritoneal administration at a concentration of 2.5 mg/kg.; type: functional
Procedure, shortened: (§1)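 Trained rats (N = 4) were run in 1-h sessions on two consecutive days, with the experimenter blind to drug and dose. Fed rats had food and water until placed in the test chambers. Fasted rats had no food overnight before the experiment.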

[2] = test system: Rattus norvegicus; assay: compound was tested for antipsychotic activity by conditioned avoidance response(CAR) assay in rats with a pretreatment period of 240 min upon peroral administration at a concentration of 20 mg/kg.; type: functional; details: route oral; procedure, shortened: as §1
[3] = biological target: T1, Adrenergic receptor alpha-1 (Rattus norvegicus, UniProt P15823+P23944+P43140); assay: Binding affinity against Alpha-1 adrenergic receptor from rat cerebral cortex; type: tissue-based
T1 sequence (P15823 whole entry): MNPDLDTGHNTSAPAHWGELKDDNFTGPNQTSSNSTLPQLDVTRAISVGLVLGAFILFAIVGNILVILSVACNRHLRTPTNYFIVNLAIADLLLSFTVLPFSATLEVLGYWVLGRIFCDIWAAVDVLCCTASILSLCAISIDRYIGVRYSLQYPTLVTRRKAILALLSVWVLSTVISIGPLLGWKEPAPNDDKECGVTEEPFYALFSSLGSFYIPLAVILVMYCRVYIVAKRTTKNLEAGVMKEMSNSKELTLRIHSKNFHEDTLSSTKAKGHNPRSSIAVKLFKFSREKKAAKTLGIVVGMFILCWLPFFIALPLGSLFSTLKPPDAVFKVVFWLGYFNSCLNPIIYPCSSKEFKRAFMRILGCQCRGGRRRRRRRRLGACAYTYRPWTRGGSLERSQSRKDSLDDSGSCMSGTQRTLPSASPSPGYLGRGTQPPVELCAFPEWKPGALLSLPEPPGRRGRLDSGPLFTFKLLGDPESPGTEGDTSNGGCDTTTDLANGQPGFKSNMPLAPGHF
T1 sequence (P23944 whole entry): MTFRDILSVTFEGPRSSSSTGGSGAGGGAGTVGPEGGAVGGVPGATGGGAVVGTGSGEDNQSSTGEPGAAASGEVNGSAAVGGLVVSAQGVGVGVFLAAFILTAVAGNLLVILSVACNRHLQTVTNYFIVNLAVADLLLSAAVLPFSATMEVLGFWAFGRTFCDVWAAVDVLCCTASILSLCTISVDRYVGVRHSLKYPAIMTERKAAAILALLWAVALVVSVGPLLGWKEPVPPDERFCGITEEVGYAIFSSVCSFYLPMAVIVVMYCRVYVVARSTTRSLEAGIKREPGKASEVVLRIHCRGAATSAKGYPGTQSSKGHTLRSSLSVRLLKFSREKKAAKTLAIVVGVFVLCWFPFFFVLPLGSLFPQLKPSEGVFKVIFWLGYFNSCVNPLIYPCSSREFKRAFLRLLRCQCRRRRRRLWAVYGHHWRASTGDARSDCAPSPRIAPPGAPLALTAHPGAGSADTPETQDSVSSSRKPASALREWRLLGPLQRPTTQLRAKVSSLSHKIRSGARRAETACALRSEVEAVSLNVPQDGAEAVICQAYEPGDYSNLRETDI
T1 sequence (P43140 whole entry): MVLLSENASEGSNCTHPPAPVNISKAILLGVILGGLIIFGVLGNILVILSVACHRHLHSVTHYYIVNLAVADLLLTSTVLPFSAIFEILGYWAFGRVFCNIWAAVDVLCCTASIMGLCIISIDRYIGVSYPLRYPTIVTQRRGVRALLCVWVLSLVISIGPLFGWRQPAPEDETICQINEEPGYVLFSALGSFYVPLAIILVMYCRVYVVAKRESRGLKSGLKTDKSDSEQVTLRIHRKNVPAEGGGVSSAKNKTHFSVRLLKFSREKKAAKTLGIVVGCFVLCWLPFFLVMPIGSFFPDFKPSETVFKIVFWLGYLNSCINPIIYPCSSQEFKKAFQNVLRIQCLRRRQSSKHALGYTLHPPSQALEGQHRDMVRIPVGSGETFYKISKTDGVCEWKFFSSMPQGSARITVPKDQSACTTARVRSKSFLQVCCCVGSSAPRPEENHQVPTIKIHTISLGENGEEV

[4] = test system: Rattus norvegicus; assay: compound was tested for antipsychotic activity by conditioned avoidance response(CAR) assay in rats with a pretreatment period of 30 min upon intra peritoneal administration at a concentration of 5 mg/kg.; type: functional
Procedure, shortened: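 Rat conditioned avoidance test modified from Martin et al. Trained rats (N = 4) were run in 1-h sessions on two consecutive days. Fed animals had food and water until placed in the test chambers. Dosing was ip with 30 min pretreatment, and activity was expressed as percent inhibition at the stated dose.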

[5] = test system: Rattus norvegicus; assay: compound was tested for antipsychotic activity by conditioned avoidance response(CAR) assay in rats with a pretreatment period of 240 min upon intra peritoneal administration at a concentration of 2.5 mg/kg.; type: functional; procedure, shortened: as §1
[6] = biological target: T2, 5-hydroxytryptamine receptor 1A (Rattus norvegicus, UniProt P19327); assay: Compound was evaluated for its binding affinity against 5-hydroxytryptamine 1A receptor from rat cerebral cortex; type: tissue-based
T2 sequence (P19327 whole entry): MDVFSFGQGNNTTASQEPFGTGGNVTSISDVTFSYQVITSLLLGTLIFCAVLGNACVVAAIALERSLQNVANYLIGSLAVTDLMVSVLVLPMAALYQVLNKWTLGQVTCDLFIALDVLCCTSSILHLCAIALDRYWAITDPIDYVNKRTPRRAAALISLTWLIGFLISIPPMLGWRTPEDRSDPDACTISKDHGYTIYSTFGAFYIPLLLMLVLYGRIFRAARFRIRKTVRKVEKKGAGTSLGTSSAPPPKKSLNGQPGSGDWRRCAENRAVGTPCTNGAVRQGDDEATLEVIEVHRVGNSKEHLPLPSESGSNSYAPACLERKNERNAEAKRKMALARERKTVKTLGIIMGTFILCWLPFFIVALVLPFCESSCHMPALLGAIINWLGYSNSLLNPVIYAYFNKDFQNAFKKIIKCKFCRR

[7] = test system: Rattus norvegicus; assay: Percent catalepsy in male Spargue-Dawley rat at pretreatment time 240 mins and when administered ip at dose 50 mg/kg; type: functional; details: route intraperitoneal
Procedure, shortened: (§2)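 Catalepsy in rats, groups of five per drug treatment, scored blind to drug and dose. Each session included a saline or vehicle negative control and a haloperidol 2 mg/kg positive control. Deaths during the experiment were recorded in the catalepsy column as number dead out of five.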

[8] = test system: Rattus norvegicus; assay: compound was tested for antipsychotic activity by conditioned avoidance response(CAR) assay in rats with a pretreatment period of 30 min upon intra peritoneal administration at a concentration of 1 mg/kg.; type: functional; procedure, shortened: as §1
[9] = test system: Rattus norvegicus; assay: Percent catalepsy in male Spargue-Dawley rat at pretreatment time 60 mins and when administered ip at dose 50 mg/kg; type: functional; details: route intraperitoneal; procedure, shortened: as §2
[10] = test system: Rattus norvegicus; assay: compound was tested for antipsychotic activity by conditioned avoidance response(CAR) assay in rats with a pretreatment period of 60 min upon peroral administration at a concentration of 20 mg/kg.; type: functional; details: route oral
[11] = test system: Rattus norvegicus; assay: compound was tested for antipsychotic activity by conditioned avoidance response(CAR) assay in rats with a pretreatment period of 30 min upon intra peritoneal administration at a concentration of 15 mg/kg.; type: functional

Compound `CCN(CC)C(=O)c1cccc(CN2CCN(c3ccccc3OC(C)C)CC2)c1` has an inhibition in vivo at 2.5 mg/kg [1] of -60%, an inhibition in vivo at 20 mg/kg [2] of -44.6% and a Ki [3] of 4.4 nM. For the same compound, the inhibition in vivo at 5 mg/kg [4] was -96.2%, the inhibition in vivo at 2.5 mg/kg [5] was -44.4% and the Ki [6] was 2.1 nM. For the same compound, the Catalepsy [7] was 36.8%, the inhibition in vivo at 1 mg/kg [8] was -65.1% and the Catalepsy [9] was 76.9%. For the same compound, the inhibition in vivo at 20 mg/kg [10] was -93.4% and the inhibition in vivo at 15 mg/kg [11] was -94.5%.
